Experimental data as given in ChEMBL document CHEMBL4020718, “Trifluoromethyl arylamides with antileukemia effect and intracellular inhibitory activity over serine/arginine-rich protein kinases (SRPKs)” (Eur J Med Chem, 2017).
Calls of active or inactive are those of the source. The calls are words filed in the database; no cut-off is given here.

What was measured:
HL-60 [1] = assay: Cytotoxicity against human HL60 cells assessed as reduction in cell viability up to 200 uM after 48 hrs by MTT assay; assay type: functional, cell-based
Summary of the method: (§1)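 Cells (7x10^4/well) in RPMI-1640 with 10% FBS, 37 °C, 5% CO2; exposed to compound dilutions 0–200 µM (medium with 10% FBS, 0.4% DMSO) for 48 h. MTT added, 3 h at 37 °C, formazan dissolved in DMSO, absorbance 540 nm. IC50 from concentration–response; means ± standard deviation of three independent experiments.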

Jurkat = assay: Cytotoxicity against human Jurkat cells assessed as reduction in cell viability up to 200 uM after 48 hrs by MTT assay; assay type: functional, cell-based; summary of the method: as §1
NALM-6 [2] = assay: Cytotoxicity against human NALM6 cells assessed as reduction in cell viability up to 200 uM after 48 hrs by MTT assay; assay type: functional, cell-based; summary of the method: as §1
NALM-6 [3] = assay: Synergistic cytotoxicity against human NALM6 cells assessed as reduction in cell viability by measuring combination index at 8.9 uM after 48 hrs in presence of 0.5 nM vincristine by MTT assay; assay type: functional
NALM-6 [4] = assay: Synergistic cytotoxicity against human NALM6 cells assessed as reduction in cell viability by measuring combination index at 17.9 uM after 48 hrs in presence of 1 nM vincristine by MTT assay; assay type: functional
NALM-6 [5] = assay: Induction of autophagy in human NALM6 cells at 20 uM after 24 hrs by acridin orange staining based fluorescence microscopy; assay type: functional, cell-based
Summary of the method: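 Nalm6 (7x10^4/well) exposed 24 h to 20 µM or 0.4% DMSO, washed in PBS, stained with 1 µM acridine orange at 37 °C for 15 min, washed, resuspended in PBS; autophagosomes (red fluorescence) viewed by fluorescence microscopy; three experiments.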

PBMC = assay: Cytotoxicity against PHA-stimulated human PBMC assessed as reduction in cell viability at 25 uM after 48 hrs by MTT assay; assay type: cell-based
Summary of the method: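 Primary peripheral blood mononuclear cells seeded 1x10^5/well in complete RPMI; treated with 25 µM for 48 h. Viability by MTT (3 h, 37 °C, DMSO solubilization, 540 nm), vehicle taken as 100% viability; triplicate experiments, means ± standard deviation.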

NALM-6 [6] = assay: Induction of apoptosis in human NALM6 cells assessed as viable cells at 20 uM after 12 hrs by Annexin-V/FITC propidium iodide staining based flow cytometric analysis (reference value: 92.11%); assay type: functional; details: NALM-6, 12 h, read-out: Activity
NALM-6 [7] = assay: Induction of apoptosis in human NALM6 cells assessed as early apoptotic cells at 20 uM after 12 hrs by Annexin-V/FITC propidium iodide staining based flow cytometric analysis (reference value: 7.40%); assay type: functional
NALM-6 [8] = assay: Induction of apoptosis in human NALM6 cells assessed as late apoptotic cells at 20 uM after 12 hrs by Annexin-V/FITC propidium iodide staining based flow cytometric analysis (reference value: 0.45%); assay type: functional
NALM-6 [9] = assay: Induction of apoptosis in human NALM6 cells assessed as necrotic cells at 20 uM after 12 hrs by Annexin-V/FITC propidium iodide staining based flow cytometric analysis (reference value: 0.04%); assay type: functional
NALM-6 [10] = assay: Induction of apoptosis in human NALM6 cells assessed as viable cells at 20 uM after 24 hrs by Annexin-V/FITC propidium iodide staining based flow cytometric analysis (reference value: 90.10%); assay type: functional; details: NALM-6, 24 h, read-out: Activity
NALM-6 [11] = assay: Induction of apoptosis in human NALM6 cells assessed as early apoptotic cells at 20 uM after 24 hrs by Annexin-V/FITC propidium iodide staining based flow cytometric analysis (reference value: 8.22%); assay type: functional
NALM-6 [12] = assay: Induction of apoptosis in human NALM6 cells assessed as late apoptotic cells at 20 uM after 24 hrs by Annexin-V/FITC propidium iodide staining based flow cytometric analysis (reference value: 1.68%); assay type: functional
NALM-6 [13] = assay: Induction of apoptosis in human NALM6 cells assessed as necrotic cells at 20 uM after 24 hrs by Annexin-V/FITC propidium iodide staining based flow cytometric analysis (reference value: 0%); assay type: functional
HL-60 [14] = assay: Antiproliferative activity against human HL60 cells at 20 uM by trypan blue dye exclusion assay; assay type: functional, cell-based; details: TDE = time-dependent effect
Summary of the method: (§2)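 Nalm6 at 1x10^4 or HL60 at 1.5x10^4 cells per well exposed to 20 µM; DMSO (0.4% v/v) as control. Viable cells counted by trypan blue exclusion on a hemocytometer at 0, 24, 48, 72 and 96 h; growth inhibition relative to control.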

NALM-6 [15] = assay: Antiproliferative activity against human NALM6 cells at 20 uM by trypan blue dye exclusion assay; assay type: functional, cell-based; details: TDE = time-dependent effect; summary of the method: as §2
HL-60 [16] = assay: Cytotoxicity against human HL60 cells assessed as cell growth inhibition at 20 uM after 96 hrs by trypan blue dye exclusion assay relative to control; assay type: functional; details: HL-60, 96 h, read-out: GI; summary of the method: as §2
NALM-6 [17] = assay: Cytotoxicity against human NALM6 cells assessed as cell growth inhibition at 20 uM after 96 hrs by trypan blue dye exclusion assay relative to control; assay type: functional; details: NALM-6, 96 h, read-out: GI; summary of the method: as §2
NALM-6 [18] = assay: Effect on actin expression level in human NALM6 cells at 20 uM after 24 hrs by qRT-PCR analysis; assay type: ADME, cell-based; details: nalm-6, 24 h
NALM-6 [19] = assay: Effect on SRPK1 expression level in human NALM6 cells at 20 uM after 24 hrs by Western blot analysis; assay type: functional, cell-based
Summary of the method: (§3)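 Nalm6 treated 24 h at 20 µM (DMSO vehicle control), lysed at 2x10^7 cells/mL in PBS with 1% NP40, 1 mM EDTA, 150 mM NaCl, 10 mM Tris pH 7.4 plus protease/phosphatase inhibitors; on ice 10 min, sonicated, spun 15000 xg; SDS-PAGE, PVDF, milk block overnight, primary and secondary antibody 2 h each; representative of three.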

NALM-6 [20] = assay: Effect on SRPK2 expression level in human NALM6 cells at 20 uM after 24 hrs by Western blot analysis; assay type: functional, cell-based; summary of the method: as §3
NALM-6 [21] = assay: Effect on actin expression level in human NALM6 cells at 20 uM after 24 hrs by Western blot analysis; assay type: ADME, cell-based; details: nalm-6, 24 h; summary of the method: as §3
NALM-6 [22] = assay: Synergistic cytotoxicity against human NALM6 cells assessed as reduction in cell viability by measuring combination index at 4.3 uM after 48 hrs in presence of 0.5 nM vincristine by MTT assay; assay type: functional
NALM-6 [23] = assay: Synergistic cytotoxicity against human NALM6 cells assessed as reduction in cell viability by measuring combination index at 8.5 uM after 48 hrs in presence of 1 nM vincristine by MTT assay; assay type: functional
Homo sapiens [24] = organism: Homo sapiens; assay: Inhibition of SRPK in human NALM6 cells assessed as decrease in MAP2K1 mRNA expression level at 20 uM after 24 hrs by qRT-PCR analysis; assay type: cell-based
Summary of the method: (§4)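 Nalm6 given 20 µM for 24 h with 0.4% DMSO control; mRNA isolated with Tri Reagent, quantified spectrophotometrically, integrity checked on 1% agarose, then RT-PCR for target transcripts; one representative of three experiments.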

Homo sapiens [25] = organism: Homo sapiens; assay: Inhibition of SRPK in human NALM6 cells assessed as decrease in MAP2K2 mRNA expression level at 20 uM after 24 hrs by qRT-PCR analysis; assay type: cell-based; summary of the method: as §4
Homo sapiens [26] = organism: Homo sapiens; assay: Inhibition of SRPK in human NALM6 cells assessed as decrease in VEGF mRNA expression level at 20 uM after 24 hrs by qRT-PCR analysis; assay type: cell-based; summary of the method: as §4
Homo sapiens [27] = organism: Homo sapiens; assay: Inhibition of SRPK in human NALM6 cell lysates assessed as reduction in phospho-SR epitopes signal at 20 uM after 24 hrs by Western blot analysis; summary of the method: as §3
Homo sapiens [28] = organism: Homo sapiens; assay: Inhibition of SRPK in human NALM6 cells assessed as decrease in RON mRNA expression level at 20 uM after 24 hrs by qRT-PCR analysis; assay type: cell-based; summary of the method: as §4
[29] = Homo sapiens, HL-60, 48 h, read-out: IC50
[30] = Homo sapiens, NALM-6, 48 h, read-out: IC50
[31] = Homo sapiens, Jurkat, 48 h, read-out: IC50

In the case of `O=C(Nc1cc(C(F)(F)F)ccc1N1CCOCC1)c1cccnc1Cl`, the IC50 (HL-60 [1]; hl-60) is reported as “Not Active”, the IC50 (Jurkat; jurkat) is reported as “Not Active” and the IC50 (NALM-6 [2]; nalm-6) is reported as “Not Active”.

For `O=C(Nc1cc(C(F)(F)F)ccc1N1CCOCC1)c1ccncc1`, the IC50 (HL-60 [1]; hl-60) was “Not Active”, the IC50 (Jurkat; jurkat) was “Not Active” and the IC50 (NALM-6 [2]; nalm-6) was “Not Active”.

In the case of `CCN(CC)c1ccc(C(F)(F)F)cc1NC(=O)c1cccnc1`, the IC50 (HL-60 [1]; [29]) is reported as 71 µM, the IC50 (Jurkat; jurkat) is reported as “Not Active” and the IC50 (NALM-6 [2]; [30]) is reported as 63.2 µM.

`O=C(Nc1cc(C(F)(F)F)ccc1NC1CCCCC1)c1ccncc1` showed an IC50 (HL-60 [1]; [29]) of 59.2 µM, an IC50 (Jurkat; [31]) of 80.9 µM and an IC50 (NALM-6 [2]; [30]) of 59 µM.

In the case of `O=C(Nc1cc(C(F)(F)F)ccc1Nc1ccc(Br)cc1)c1cccnc1Cl`, the CI (NALM-6 [3]) is reported as 0.57, the CI (NALM-6 [4]) is reported as 1.02 and the Activity (NALM-6 [5]) is reported as “Active”. The IC50 (HL-60 [1]; [29]) was 14.2 µM, the IC50 (Jurkat; [31]) was 20.6 µM and the IC50 (NALM-6 [2]; [30]) was 35.7 µM. For the same molecule, the Activity (PBMC) was “Toxic”, the viability at 20 µM (NALM-6 [6]) was 87.9% and the Activity (NALM-6 [7]) was 11.7%. For the same molecule, the Activity (NALM-6 [8]) was 0.52%, the Activity (NALM-6 [9]) was 0% and the viability at 20 µM (NALM-6 [10]) was 86.8%. For the same molecule, the Activity (NALM-6 [11]) was 11.91%, the Activity (NALM-6 [12]) was 1.16% and the Activity (NALM-6 [13]) was 0.07%. The Activity (HL-60 [14]) was “Tde”, the Activity (NALM-6 [15]) was “Tde” and the inhibition of growth at 20 µM (HL-60 [16]) was 33%. The inhibition of growth at 20 µM (NALM-6 [17]) was 37%, the Activity (NALM-6 [18]) was “Non-Toxic” and the Activity (NALM-6 [19]) was “inactive”. For the same molecule, the Activity (NALM-6 [20]) was “inactive” and the Activity (NALM-6 [21]) was “Non-Toxic”.

`O=C(Nc1cc(C(F)(F)F)ccc1N1CCCCC1)c1cccnc1` was tested, and the IC50 (HL-60 [1]; hl-60) was “Not Active”, the IC50 (Jurkat; jurkat) was “Not Active” and the IC50 (NALM-6 [2]; nalm-6) was “Not Active”.

In the case of `O=C(Nc1cc(C(F)(F)F)ccc1N1CCCCC1)c1ccccc1`, the IC50 (HL-60 [1]; hl-60) is reported as “Not Active”, the IC50 (Jurkat; jurkat) is reported as “Not Active” and the IC50 (NALM-6 [2]; nalm-6) is reported as “Not Active”.

With `O=C(Nc1cc(C(F)(F)F)ccc1Nc1ccc(Br)cc1)c1ccncc1` the IC50 (HL-60 [1]; hl-60) was “Not Active”, the IC50 (Jurkat; jurkat) was “Not Active” and the IC50 (NALM-6 [2]; [30]) was 51.9 µM.

For `O=C(Nc1cc(C(F)(F)F)ccc1N1CCCC1)c1ccccc1`, the IC50 (HL-60 [1]; hl-60) was “Not Active”, the IC50 (Jurkat; jurkat) was “Not Active” and the IC50 (NALM-6 [2]; nalm-6) was “Not Active”.

`CCN(CC)c1ccc(C(F)(F)F)cc1NC(=O)c1ccncc1` was tested, and the IC50 (HL-60 [1]; [29]) was 89.7 µM, the IC50 (Jurkat; jurkat) was “Not Active” and the IC50 (NALM-6 [2]; [30]) was 63.6 µM.

With `O=C(Nc1cc(C(F)(F)F)ccc1Nc1ccc(Br)cc1)c1cccnc1` the Activity (NALM-6 [5]) was “Active”, the IC50 (HL-60 [1]; [29]) was 8.5 µM and the IC50 (Jurkat; [31]) was 17.8 µM. The IC50 (NALM-6 [2]; [30]) was 17 µM, the Activity (PBMC) was “Non-Toxic” and the CI (NALM-6 [22]) was 0.45. For the same molecule, the CI (NALM-6 [23]) was 0.78, the viability at 20 µM (NALM-6 [6]) was 87% and the Activity (NALM-6 [7]) was 12.33%. The Activity (NALM-6 [8]) was 0.67%, the Activity (NALM-6 [9]) was 0% and the viability at 20 µM (NALM-6 [10]) was 84.4%. It also gave an Activity (NALM-6 [11]) of 14.66%, an Activity (NALM-6 [12]) of 0.92% and an Activity (NALM-6 [13]) of 0.01%. The Activity (HL-60 [14]) was “Tde”, the Activity (NALM-6 [15]) was “Tde” and the inhibition of growth at 20 µM (HL-60 [16]) was 38%. The inhibition of growth at 20 µM (NALM-6 [17]) was 66%, the inhibition (Homo sapiens [24]) was “Active” and the inhibition (Homo sapiens [25]) was “Active”. For the same molecule, the inhibition (Homo sapiens [26]) was “Active”, the inhibition (Homo sapiens [27]) was “Active” and the Activity (NALM-6 [18]) was “Non-Toxic”. For the same molecule, the Activity (NALM-6 [19]) was “inactive”, the Activity (NALM-6 [20]) was “inactive” and the Activity (NALM-6 [21]) was “Non-Toxic”. The inhibition (Homo sapiens [28]) was “Active”.
